Experiments:
[1] = molecular target: T1, Tyrosine-protein kinase JAK1 (Homo sapiens, UniProt P23458); experiment: Inhibition of JAK1 (unknown origin)
[2] = molecular target: T1, Tyrosine-protein kinase JAK1; experiment: Inhibition of JAK1-mediated STAT3 phosphorylation in IL6-induced human TF1 cells; format: cell-based, TF-1
Homo sapiens [3] = species on record: Homo sapiens; experiment: Selectivity ratio of Ki for JAK2 (unknown origin) to Ki for JAK1 (unknown origin)
Procedure, shortened: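 Biochemical JAK enzyme assay giving Ki, reported as the arithmetic mean of at least three separate determinations. Selectivity is taken as JAK2 Ki divided by JAK1 Ki.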

TF-1 = experiment: Selectivity ratio of EC50 for JAK2-mediated STAT5 phosphorylation in EPO-induced human TF1 cells to EC50 for JAK1-mediated STAT3 phosphorylation in IL6-induced human TF1 cells; format: cell-based
[4] = Half life in human liver microsomes; format: ADME, Microsome
Procedure, shortened: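 Half-life measured by incubation with in vitro preparations of human liver microsomes.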

[5] = molecular target: Tyrosine-protein kinase JAK2 (Homo sapiens, UniProt O60674); experiment: Inhibition of JAK2 (unknown origin)
Tyrosine-protein kinase JAK2, sequence (O60674 whole entry): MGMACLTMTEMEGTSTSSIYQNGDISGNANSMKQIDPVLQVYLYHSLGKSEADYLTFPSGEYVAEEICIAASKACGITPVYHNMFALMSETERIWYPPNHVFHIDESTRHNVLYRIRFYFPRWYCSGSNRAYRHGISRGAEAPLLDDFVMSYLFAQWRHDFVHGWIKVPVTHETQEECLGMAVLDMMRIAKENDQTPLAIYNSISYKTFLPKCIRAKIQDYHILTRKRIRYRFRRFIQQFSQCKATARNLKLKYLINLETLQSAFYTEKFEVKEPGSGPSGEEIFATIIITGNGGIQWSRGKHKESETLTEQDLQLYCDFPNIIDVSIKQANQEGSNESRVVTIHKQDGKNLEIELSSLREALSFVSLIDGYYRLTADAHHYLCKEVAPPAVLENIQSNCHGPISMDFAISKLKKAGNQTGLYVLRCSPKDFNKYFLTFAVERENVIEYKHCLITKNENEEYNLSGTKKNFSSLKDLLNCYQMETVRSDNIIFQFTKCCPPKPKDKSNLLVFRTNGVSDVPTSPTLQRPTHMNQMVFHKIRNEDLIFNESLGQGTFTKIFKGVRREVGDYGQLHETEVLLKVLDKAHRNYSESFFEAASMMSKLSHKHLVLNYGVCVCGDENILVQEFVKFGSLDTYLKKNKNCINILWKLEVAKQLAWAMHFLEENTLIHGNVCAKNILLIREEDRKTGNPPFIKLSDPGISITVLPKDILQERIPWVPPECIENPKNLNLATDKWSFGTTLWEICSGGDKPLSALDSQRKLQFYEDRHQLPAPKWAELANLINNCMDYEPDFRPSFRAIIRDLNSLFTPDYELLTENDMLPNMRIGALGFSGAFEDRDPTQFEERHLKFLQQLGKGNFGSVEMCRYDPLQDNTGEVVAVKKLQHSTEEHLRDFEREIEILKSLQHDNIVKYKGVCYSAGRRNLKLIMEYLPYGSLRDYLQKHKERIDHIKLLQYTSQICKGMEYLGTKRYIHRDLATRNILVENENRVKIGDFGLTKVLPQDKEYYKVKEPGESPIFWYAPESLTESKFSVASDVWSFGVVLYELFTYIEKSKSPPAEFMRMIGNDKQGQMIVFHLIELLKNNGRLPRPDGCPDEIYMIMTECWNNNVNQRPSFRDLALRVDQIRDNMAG

[6] = Lipophilicity, log D of the compound at pH 7.2; format: physicochemical; settings: buffer
Procedure, shortened: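 Log D determined experimentally at pH 7.2.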

Homo sapiens [7] = species on record: Homo sapiens; experiment: Selectivity ratio of Ki for JAK3 (unknown origin) to Ki for JAK1 (unknown origin)
[8] = Clearance in Sprague-Dawley rat at 1 mg/kg, iv; format: ADME, organism-based; parameters: dose 1 mg/kg, route intravenous; settings: in vivo
Procedure, shortened: (§1)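 Rat pharmacokinetics given as mean profiles from three animals. Values normalized to 1 mg/kg iv and 5 mg/kg po. Clearance is plasma clearance after iv dosing.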

[9] = Apparent permeability from apical to basolateral side in MDCK cells; format: ADME, cell-based, Canis lupus familiaris; settings: dog
Procedure, shortened: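 MDCK cells grown in transwell culture. Apparent permeability measured in the apical-to-basolateral direction and reported as the arithmetic mean of at least two separate determinations.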

Homo sapiens [10] = species on record: Homo sapiens; experiment: Selectivity ratio of Ki for TYK2 (unknown origin) to Ki for JAK1 (unknown origin)
[11] = AUC in Sprague-Dawley rat at 5 mg/kg, po; format: ADME, organism-based; parameters: dose 5 mg/kg, route oral; settings: plasma; procedure, shortened: as §1
[12] = Cmax in Sprague-Dawley rat at 5 mg/kg, po; format: ADME, organism-based; parameters: dose 5 mg/kg, route oral; settings: in vivo; procedure, shortened: as §1
[13] = Oral bioavailability in Sprague-Dawley rat at 5 mg/kg; format: ADME, organism-based; settings: in vivo; procedure, shortened: as §1
[14] = molecular target: Non-receptor tyrosine-protein kinase TYK2 (Homo sapiens, UniProt P29597); experiment: Inhibition of TYK2 (unknown origin)
Non-receptor tyrosine-protein kinase TYK2, sequence (P29597 whole entry): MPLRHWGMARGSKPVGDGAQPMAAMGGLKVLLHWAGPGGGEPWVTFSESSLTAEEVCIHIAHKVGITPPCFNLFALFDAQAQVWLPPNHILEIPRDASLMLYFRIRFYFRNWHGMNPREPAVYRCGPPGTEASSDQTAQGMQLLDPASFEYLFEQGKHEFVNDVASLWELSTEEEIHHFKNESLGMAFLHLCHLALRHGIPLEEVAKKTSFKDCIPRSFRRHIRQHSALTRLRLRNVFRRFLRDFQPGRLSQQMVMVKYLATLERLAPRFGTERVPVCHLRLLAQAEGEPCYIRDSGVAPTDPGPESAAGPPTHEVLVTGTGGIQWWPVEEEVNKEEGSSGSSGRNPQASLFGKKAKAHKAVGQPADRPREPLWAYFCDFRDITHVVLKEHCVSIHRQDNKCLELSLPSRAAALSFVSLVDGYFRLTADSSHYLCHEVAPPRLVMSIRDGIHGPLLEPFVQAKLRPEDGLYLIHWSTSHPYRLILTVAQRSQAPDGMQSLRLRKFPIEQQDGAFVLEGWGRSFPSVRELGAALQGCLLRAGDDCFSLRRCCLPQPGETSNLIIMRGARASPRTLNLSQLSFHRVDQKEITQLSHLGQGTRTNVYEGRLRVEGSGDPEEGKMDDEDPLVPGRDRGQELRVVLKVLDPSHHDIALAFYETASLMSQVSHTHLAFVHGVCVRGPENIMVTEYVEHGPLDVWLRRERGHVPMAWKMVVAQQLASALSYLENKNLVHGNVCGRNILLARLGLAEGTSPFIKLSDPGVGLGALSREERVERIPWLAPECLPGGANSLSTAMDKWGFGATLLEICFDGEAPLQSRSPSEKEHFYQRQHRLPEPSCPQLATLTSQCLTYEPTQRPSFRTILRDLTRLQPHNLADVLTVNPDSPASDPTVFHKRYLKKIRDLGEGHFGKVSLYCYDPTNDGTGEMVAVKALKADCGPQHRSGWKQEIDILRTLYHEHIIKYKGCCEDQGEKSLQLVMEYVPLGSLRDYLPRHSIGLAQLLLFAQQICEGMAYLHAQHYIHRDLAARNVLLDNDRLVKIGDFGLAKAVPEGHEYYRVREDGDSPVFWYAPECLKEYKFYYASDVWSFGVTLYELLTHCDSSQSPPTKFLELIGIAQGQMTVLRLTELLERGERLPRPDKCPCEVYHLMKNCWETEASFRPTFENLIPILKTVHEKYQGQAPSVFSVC

[15] = molecular target: T2, Tyrosine-protein kinase JAK3 (Homo sapiens, UniProt P52333); experiment: Inhibition of JAK3 (unknown origin)
T2 sequence (P52333 whole entry): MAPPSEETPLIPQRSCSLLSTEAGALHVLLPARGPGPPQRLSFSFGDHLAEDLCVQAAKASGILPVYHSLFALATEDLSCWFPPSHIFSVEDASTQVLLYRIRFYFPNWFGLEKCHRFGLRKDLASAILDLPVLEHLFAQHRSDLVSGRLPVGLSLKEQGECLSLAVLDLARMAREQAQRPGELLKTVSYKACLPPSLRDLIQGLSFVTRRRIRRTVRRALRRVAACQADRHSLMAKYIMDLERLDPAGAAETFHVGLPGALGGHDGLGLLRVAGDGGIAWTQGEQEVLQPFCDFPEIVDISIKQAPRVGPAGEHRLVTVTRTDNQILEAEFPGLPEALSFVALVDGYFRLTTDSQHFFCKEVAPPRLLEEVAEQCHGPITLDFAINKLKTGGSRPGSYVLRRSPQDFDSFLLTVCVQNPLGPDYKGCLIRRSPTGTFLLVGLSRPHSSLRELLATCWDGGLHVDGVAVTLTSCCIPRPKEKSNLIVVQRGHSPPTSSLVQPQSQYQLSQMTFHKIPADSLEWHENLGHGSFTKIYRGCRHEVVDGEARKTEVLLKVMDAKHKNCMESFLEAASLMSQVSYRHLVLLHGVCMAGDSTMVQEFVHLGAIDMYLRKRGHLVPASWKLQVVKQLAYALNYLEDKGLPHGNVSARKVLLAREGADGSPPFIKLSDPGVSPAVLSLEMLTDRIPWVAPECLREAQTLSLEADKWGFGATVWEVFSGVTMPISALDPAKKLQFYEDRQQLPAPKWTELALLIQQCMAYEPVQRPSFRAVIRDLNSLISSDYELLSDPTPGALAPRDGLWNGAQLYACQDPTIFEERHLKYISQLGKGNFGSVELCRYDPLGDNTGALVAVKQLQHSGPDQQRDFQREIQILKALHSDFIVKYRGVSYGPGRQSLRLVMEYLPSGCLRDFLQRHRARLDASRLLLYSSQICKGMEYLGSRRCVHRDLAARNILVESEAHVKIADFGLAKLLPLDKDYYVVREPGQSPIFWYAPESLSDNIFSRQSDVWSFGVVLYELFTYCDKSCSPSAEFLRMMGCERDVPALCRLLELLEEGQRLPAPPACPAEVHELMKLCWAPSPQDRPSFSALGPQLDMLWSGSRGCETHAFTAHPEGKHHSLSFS

[16] = Dissociation constant, pKa of the compound; format: physicochemical
[17] = molecular target: T3, Serine/threonine-protein kinase D1 (Homo sapiens) (UniProt Q15139); experiment: Inhibition of protein kinase D1 (unknown origin) relative to control; settings: concentration not given here
T3 sequence (whole entry): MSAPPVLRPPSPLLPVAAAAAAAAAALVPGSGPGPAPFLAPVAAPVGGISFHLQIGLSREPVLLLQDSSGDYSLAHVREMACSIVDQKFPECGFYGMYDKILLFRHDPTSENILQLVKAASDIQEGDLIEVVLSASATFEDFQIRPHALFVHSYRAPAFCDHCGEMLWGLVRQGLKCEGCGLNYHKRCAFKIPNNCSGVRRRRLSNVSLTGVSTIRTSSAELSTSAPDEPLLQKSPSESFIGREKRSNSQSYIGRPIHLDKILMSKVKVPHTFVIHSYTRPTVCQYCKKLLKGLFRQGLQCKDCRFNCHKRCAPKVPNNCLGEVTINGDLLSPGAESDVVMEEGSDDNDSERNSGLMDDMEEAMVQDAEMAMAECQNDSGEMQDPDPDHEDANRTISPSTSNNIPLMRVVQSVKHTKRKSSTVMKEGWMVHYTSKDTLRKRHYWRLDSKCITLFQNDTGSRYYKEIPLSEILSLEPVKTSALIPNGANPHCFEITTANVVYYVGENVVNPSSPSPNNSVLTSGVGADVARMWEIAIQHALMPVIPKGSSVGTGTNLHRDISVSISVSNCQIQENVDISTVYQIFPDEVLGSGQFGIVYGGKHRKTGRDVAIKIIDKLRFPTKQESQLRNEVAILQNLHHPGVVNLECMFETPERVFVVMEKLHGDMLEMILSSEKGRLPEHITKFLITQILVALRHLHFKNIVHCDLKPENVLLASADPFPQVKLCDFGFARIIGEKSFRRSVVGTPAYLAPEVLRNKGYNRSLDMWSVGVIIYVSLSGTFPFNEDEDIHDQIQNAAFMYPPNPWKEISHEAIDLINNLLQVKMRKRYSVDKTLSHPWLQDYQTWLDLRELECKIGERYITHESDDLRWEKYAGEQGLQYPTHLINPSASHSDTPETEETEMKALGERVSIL
Procedure, shortened: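 Kinase selectivity panel of 50 non-JAK kinases. […] Percent inhibition scored, and enzymes inhibited by more than 40% were counted.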

T1 sequence (P23458 whole entry): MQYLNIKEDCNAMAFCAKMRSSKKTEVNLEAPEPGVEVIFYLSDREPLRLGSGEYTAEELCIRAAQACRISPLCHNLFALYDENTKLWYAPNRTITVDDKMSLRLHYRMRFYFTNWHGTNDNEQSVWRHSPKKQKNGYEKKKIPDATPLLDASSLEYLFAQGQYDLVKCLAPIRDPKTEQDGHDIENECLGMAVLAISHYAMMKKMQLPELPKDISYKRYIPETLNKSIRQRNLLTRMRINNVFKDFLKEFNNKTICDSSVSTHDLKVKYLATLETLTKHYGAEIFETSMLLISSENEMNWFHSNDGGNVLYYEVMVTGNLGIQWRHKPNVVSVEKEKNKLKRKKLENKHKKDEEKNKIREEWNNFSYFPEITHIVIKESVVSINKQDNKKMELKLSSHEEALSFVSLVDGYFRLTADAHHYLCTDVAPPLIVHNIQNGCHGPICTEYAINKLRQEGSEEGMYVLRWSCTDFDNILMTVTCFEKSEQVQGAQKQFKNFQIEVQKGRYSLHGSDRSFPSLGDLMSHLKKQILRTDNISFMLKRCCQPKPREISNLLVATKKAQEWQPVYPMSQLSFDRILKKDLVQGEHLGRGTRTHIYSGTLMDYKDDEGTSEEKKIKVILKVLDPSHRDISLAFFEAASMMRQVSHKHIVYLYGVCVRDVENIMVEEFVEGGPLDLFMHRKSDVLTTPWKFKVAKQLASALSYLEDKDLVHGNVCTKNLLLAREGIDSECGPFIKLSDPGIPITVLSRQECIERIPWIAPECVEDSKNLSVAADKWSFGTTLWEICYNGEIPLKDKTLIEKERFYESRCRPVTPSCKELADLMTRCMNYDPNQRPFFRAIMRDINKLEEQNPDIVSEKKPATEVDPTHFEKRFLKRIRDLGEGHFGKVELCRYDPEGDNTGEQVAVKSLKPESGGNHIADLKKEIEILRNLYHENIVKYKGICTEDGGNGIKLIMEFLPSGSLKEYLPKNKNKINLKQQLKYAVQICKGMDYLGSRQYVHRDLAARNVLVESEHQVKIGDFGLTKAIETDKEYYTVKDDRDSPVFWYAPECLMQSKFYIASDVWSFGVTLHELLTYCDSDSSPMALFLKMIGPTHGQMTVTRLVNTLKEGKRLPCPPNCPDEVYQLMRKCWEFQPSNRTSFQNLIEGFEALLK

Ki [1] | EC50 [2] | Ratio Ki (Homo sapiens [3]) | half-life [4] | Ki [5] | logD [6] | Ratio Ki (Homo sapiens [7]) | clearance [8] | Papp A→B [9] | Ratio Ki (Homo sapiens [10]) | AUC [11] | Cmax [12] | bioavailability [13] | Ki [14] | Ki [15] | pKa [16] | inhibition [17] | Structure (SMILES) | Ratio EC50 (TF-1)
121 nM |  | 5.9 | 1.1 h | 721 nM |  |  |  |  |  |  |  |  |  |  |  |  | CN1CCC[C@H]1C(=O)N1CCC(n2nnc3cnc4[nH]ccc4c32)CC1 | 
12 nM | 433 nM | 2.3 | 4.8 h | 27 nM | 2.08 |  |  |  |  |  |  |  |  |  |  |  | COC(=O)N[C@H]1CC[C@H](n2nnc3cnc4[nH]ccc4c32)CC1 | 4
4.7 nM | 350 nM | 3.6 | 3.7 h | 17 nM | 2.7 |  |  |  |  |  |  |  |  |  |  |  | CC(C)CC(=O)N[C@H]1CC[C@H](n2nnc3cnc4[nH]ccc4c32)CC1 | 5
> 3760 nM |  |  | 5.8 h |  | 1.36 |  |  |  |  |  |  |  |  |  |  |  | N#CCCO[C@H]1CC[C@H](n2nnc3cnc4[nH]ccc4c32)CC1 | 
745 nM |  | 1.7 | 1.3 h | 1230 nM |  |  |  |  |  |  |  |  |  |  |  |  | c1cc2c(ncc3nnn(CC4CCNCC4)c32)[nH]1 | 
12 nM | 395 nM | 2.8 | 4.3 h | 33 nM | 1.98 |  |  |  |  |  |  |  |  |  |  |  | COC(=O)N[C@@H]1CC[C@@H](n2nnc3cnc4[nH]ccc4c32)C1 (racemic) | 6.8
25 nM |  | 1.6 | 0.2 h |  |  |  |  |  |  |  |  |  |  |  |  |  | c1ccc(CN2CCC[C@@H](n3nnc4cnc5[nH]ccc5c43)C2)cc1 | 
2.4 nM | 127 nM | 4.2 | 0.9 h | 10 nM | 3.53 |  |  |  |  |  |  |  |  |  |  |  | CC(C)(C)OC(=O)N[C@@H]1CC[C@@H](n2nnc3cnc4[nH]ccc4c32)C1 | 4.3
120 nM |  | 3.3 | 1 h | 401 nM | 3.58 |  |  |  |  |  |  |  |  |  |  |  | CC(C)(C)OC(=O)N[C@H]1CC[C@H](n2nnc3cnc4[nH]ccc4c32)CC1 | 
2.1 nM | 138 nM | 1.8 | 1.9 h | 3.7 nM | 1.12 |  | 44 mL/min/kg | 17 ×10⁻⁶ cm/s |  | 1.8 µM·h | 4900 nM | 28% |  |  |  |  | N#CCCN1CCC(n2nnc3cnc4[nH]ccc4c32)CC1 | 4.6
 | 114 nM |  |  | 3.8 nM | 0.6 | > 10 | 110 mL/min/kg | 3.7 ×10⁻⁶ cm/s | > 10 | 1 µM·h | 400 nM | 41% | 20 nM | 24 nM | 1.96 |  | N#CCC(=O)N1CCC[C@@H](n2nnc3cnc4[nH]ccc4c32)C1 | 6.8
21 nM |  | 2.7 | 15 h | 57 nM | 0.77 |  |  |  |  |  |  |  |  |  |  |  | F[C@@H]1CNCC[C@H]1n1nnc2cnc3[nH]ccc3c21 (racemic) | 

The remaining lines, values behind:

Structure (SMILES) | Ki [1] | EC50 [2] | Ratio Ki (Homo sapiens [3]) | half-life [4] | Ki [5] | logD [6] | Ratio Ki (Homo sapiens [7]) | clearance [8] | Papp A→B [9] | Ratio Ki (Homo sapiens [10]) | AUC [11] | Cmax [12] | bioavailability [13] | Ki [14] | Ki [15] | pKa [16] | inhibition [17] | Ratio EC50 (TF-1)
c1ccc(CN2CCC(n3nnc4cnc5[nH]ccc5c43)CC2)cc1 | 8.5 nM | 121 nM | 2 | 0.5 h | 15 nM |  |  |  |  |  |  |  |  |  |  |  |  | 3.4
CC1(n2nnc3cnc4[nH]ccc4c32)CCN(CCC#N)CC1 | 156 nM |  | 3.1 | 4.8 h | 487 nM | 1.92 |  |  |  |  |  |  |  |  |  |  |  | 
CC1(n2nnc3cnc4[nH]ccc4c32)CCN(S(C)(=O)=O)CC1 | 7.9 nM | 220 nM | 6.7 | 32 h | 53 nM | 1.5 | > 10 | 211 mL/min/kg | 14 ×10⁻⁶ cm/s | > 10 | 1 µM·h | 700 nM | 82% | 234 nM | 369 nM |  |  | 15
c1cncc(CN2CCC(n3nnc4cnc5[nH]ccc5c43)CC2)c1 | 16 nM | 414 nM | 1.7 | 0.7 h | 28 nM | 2.03 |  |  |  |  |  |  |  |  |  |  |  | 2.7
N[C@H]1CC[C@H](n2nnc3cnc4[nH]ccc4c32)CC1 |  |  |  | 1.1 h |  | -0.24 |  |  |  |  |  |  |  |  |  |  |  | 
N#CCC(=O)N1CCC[C@@H](n2cnc3cnc4[nH]ccc4c32)C1 |  |  |  |  |  |  |  |  | 0.3 ×10⁻⁶ cm/s |  |  |  |  |  |  | 4.34 |  | 
N#CCCN[C@H]1CC[C@H](n2nnc3cnc4[nH]ccc4c32)CC1 |  |  |  | 2.3 h |  | 1.05 |  | 88 mL/min/kg | 7.2 ×10⁻⁶ cm/s |  | 1.4 µM·h | 900 nM | 44% |  | 122 nM |  | 44% | 
F[C@H]1CNCC[C@H]1n1nnc2cnc3[nH]ccc3c21 (racemic) | 198 nM |  | 2.3 |  | 446 nM | 0.27 |  |  |  |  |  |  |  |  |  |  |  | 
CS(=O)(=O)N1CCC(n2nnc3cnc4[nH]ccc4c32)CC1 | 6.2 nM | 249 nM | 1.9 | 1.7 h | 12 nM | 1.05 |  | 16 mL/min/kg | 13 ×10⁻⁶ cm/s |  | 18 µM·h | 4600 nM | > 100% |  |  |  |  | 4.8
c1cc2c(ncc3nnn(C4CCNCC4)c32)[nH]1 | 210 nM |  | 3.2 |  | 669 nM | -0.35 |  |  |  |  |  |  |  |  |  |  |  | 
O[C@H]1CC[C@H](n2nnc3cnc4[nH]ccc4c32)CC1 |  |  |  | 1.2 h |  | 1.76 |  |  |  |  |  |  |  |  |  |  |  | 
